According to ChEMBL document CHEMBL1155506 (J Med Chem, 2010):

Assays:
[1] = biological target: 5-hydroxytryptamine receptor 2A (Homo sapiens, UniProt P28223); assay: Displacement of [125I]DOI from human recombinant 5HT2A receptor expressed in HEK293 cells by scintillation counting; type: cell-based
In short: (§1)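 Crude plasma membranes from HEK293 cells stably expressing the human receptor (5–25 μg protein), in 20 mM HEPES pH 7.4 with 10 mM MgCl2. Incubated with 0.5 nM [125I]DOI and test compound (1 pM–10 μM) for 1 h at room temperature; nonspecific binding defined with 10 μM cold DOI. Filtered, washed with ice-cold Tris buffer and scintillation counted in triplicate.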

[2] = biological target: T1, 5-hydroxytryptamine receptor 2C (Homo sapiens, UniProt P28335); assay: Displacement of [125I]DOI from human recombinant 5HT2C receptor expressed in HEK293 cells by scintillation counting; type: cell-based; in short: as §1
T1 sequence (P28335 whole entry): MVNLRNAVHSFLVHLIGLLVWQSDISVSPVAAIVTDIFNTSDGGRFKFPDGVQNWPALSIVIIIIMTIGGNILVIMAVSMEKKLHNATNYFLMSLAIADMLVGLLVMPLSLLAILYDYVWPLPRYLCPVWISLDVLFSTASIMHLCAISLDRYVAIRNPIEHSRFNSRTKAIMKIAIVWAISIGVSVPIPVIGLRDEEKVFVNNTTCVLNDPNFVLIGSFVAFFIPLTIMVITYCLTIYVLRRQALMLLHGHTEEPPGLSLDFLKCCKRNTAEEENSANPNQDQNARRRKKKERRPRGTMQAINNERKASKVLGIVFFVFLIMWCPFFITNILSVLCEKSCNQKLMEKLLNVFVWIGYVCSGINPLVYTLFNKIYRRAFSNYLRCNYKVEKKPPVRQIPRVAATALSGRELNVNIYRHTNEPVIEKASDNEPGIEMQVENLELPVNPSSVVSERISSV

[3] = Antiplatelet activity in human platelet rich plasma assessed as inhibition of ADP-induced aggregation preincubated for 1 min before 5-HT and ADP challenge measured after 3 mins by turbidimetry
[4] = Half life in Sprague-Dawley rat at 10 mg/kg, po by HPLC/MS/MS analysis; type: ADME, organism-based; design: dose 10 mg/kg, route oral; settings: in vivo
In short: (§2)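 Male rats fasted overnight before oral dosing; 10 mg/kg po and 2 mg/kg iv in 80% PEG400/20% phosphate buffered saline. Jugular vein blood was sampled at 0.25–21 h over 24 h, and heparin plasma was assayed by HPLC/MS/MS (MRM, positive electrospray, internal standard; LLOQ 1 ng/mL, ULOQ 2000 ng/mL). %F is taken relative to the 2 mg/kg iv dose. Mean of n = 3 animals.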

[5] = AUC (0 to last) in Sprague-Dawley rat at 10 mg/kg, po after 24 hrs by HPLC/MS/MS analysis; type: ADME, organism-based; design: time 0 - last, dose 10 mg/kg, route oral; settings: plasma; in short: as §2
[6] = Total clearance in Sprague-Dawley rat at 2 mg/kg, iv after 24 hrs by HPLC/MS/MS analysis; type: ADME, organism-based; design: dose 2 mg/kg, route intravenous; settings: in vivo; in short: as §2
[7] = Bioavailability in Sprague-Dawley rat at 2 mg/kg, iv after 24 hrs by HPLC/MS/MS analysis; type: ADME, organism-based; settings: in vivo; in short: as §2
[8] = Volume of distribution at steady state in Sprague-Dawley rat at 2 mg/kg, iv after 24 hrs by HPLC/MS/MS analysis; type: ADME, organism-based; design: dose 2 mg/kg, route intravenous; settings: in vivo, read-out: Vdss; in short: as §2
[9] = Cmax in Sprague-Dawley rat at 10 mg/kg, po after 24 hrs by HPLC/MS/MS assay; type: ADME, organism-based; design: dose 10 mg/kg, route oral; settings: in vivo; in short: as §2
hERG (KCNH2) = hERG (KCNH2) (Homo sapiens, UniProt Q12809); assay: Inhibition of human ERG at 3 uM by patch clamp assay
hERG (KCNH2), sequence (Q12809 whole entry): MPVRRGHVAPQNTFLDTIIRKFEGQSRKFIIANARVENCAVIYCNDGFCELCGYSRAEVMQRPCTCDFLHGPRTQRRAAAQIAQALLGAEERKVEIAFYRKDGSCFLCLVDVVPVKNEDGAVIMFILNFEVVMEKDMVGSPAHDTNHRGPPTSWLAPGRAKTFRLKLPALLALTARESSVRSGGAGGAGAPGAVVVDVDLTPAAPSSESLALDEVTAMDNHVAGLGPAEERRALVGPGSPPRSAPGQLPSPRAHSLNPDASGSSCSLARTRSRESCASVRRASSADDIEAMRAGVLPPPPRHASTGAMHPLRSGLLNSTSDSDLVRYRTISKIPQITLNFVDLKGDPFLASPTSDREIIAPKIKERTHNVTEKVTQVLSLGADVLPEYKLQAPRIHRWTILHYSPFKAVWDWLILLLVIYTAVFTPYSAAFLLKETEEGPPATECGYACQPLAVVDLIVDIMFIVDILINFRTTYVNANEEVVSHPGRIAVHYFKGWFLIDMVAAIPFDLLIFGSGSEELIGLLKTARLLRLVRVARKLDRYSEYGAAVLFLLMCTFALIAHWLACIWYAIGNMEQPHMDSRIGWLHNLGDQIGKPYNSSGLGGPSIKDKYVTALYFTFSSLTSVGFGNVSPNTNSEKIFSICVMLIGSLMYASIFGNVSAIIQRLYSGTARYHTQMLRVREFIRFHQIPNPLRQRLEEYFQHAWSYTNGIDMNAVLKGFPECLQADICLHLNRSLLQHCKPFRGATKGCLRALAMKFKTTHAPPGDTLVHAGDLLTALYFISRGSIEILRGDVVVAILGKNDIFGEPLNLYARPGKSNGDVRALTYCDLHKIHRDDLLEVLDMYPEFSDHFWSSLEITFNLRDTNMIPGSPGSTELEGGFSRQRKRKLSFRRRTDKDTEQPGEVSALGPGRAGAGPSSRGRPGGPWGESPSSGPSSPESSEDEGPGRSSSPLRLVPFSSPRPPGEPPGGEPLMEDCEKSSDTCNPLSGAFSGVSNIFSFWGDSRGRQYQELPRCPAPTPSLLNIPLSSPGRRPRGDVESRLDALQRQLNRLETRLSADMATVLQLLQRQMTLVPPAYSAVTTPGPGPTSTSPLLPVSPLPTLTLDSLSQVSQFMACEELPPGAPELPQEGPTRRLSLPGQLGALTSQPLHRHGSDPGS

5-hydroxytryptamine receptor 2A, sequence (P28223 whole entry): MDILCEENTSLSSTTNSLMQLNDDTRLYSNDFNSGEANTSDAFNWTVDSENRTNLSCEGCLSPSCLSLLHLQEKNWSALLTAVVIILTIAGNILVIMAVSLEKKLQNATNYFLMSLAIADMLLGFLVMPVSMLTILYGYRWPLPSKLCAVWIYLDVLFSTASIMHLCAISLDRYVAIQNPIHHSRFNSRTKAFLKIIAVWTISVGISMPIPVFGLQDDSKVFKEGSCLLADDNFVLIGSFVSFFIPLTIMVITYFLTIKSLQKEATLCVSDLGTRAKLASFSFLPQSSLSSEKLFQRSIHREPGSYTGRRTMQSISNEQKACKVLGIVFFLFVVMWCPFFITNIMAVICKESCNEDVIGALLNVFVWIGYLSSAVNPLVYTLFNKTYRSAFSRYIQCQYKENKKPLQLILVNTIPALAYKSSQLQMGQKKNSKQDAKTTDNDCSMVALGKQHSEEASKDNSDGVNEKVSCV

Structure (SMILES) | Ki [1] | Ki [2] | IC50 [3] | half-life [4] | AUC(0-t) at 24 h [5] | clearance [6] | bioavailability [7] | Vd [8] | Cmax [9] | inhibition at 3 µM (hERG (KCNH2))
CC(=O)N1CCN(CCOc2ccc(NC(=O)c3cccc(F)c3)cc2-c2ccnn2C)CC1 | 15 nM | > 10000 nM | 40 nM | – | – | – | – | – | – | –
Cn1nccc1-c1cc(NC(=O)c2cccc(C(F)(F)F)c2)ccc1OCCN1CCOCC1 | 0.7 nM | > 10000 nM | 18 nM | 1.8 h | 288 ng·h/mL | 160 mL/min/kg | 27% | 5.1 L/kg | 202 ng/mL | –
CC(=O)N1CCN(CCOc2ccc(NC(=O)c3cccc(F)c3)cc2-c2c(Cl)cnn2C)CC1 | 2.2 nM | 8600 nM | 70 nM | – | – | – | – | – | – | 43%
Cn1nccc1-c1cc(NC(=O)c2cccc(C(F)(F)F)c2)ccc1OCCN1CCC(F)(F)C1 | 12 nM | 9250 nM | 189 nM | – | – | – | – | – | – | 50%
COc1cccc(C(=O)Nc2ccc(OCCN3CCN(C(N)=O)CC3)c(-c3ccnn3C)c2)c1 | 5.1 nM | 5890 nM | 57 nM | – | – | – | – | – | – | 17%
